NR1D1 modulator: modulates human Rev-erb alpha binding to DNA; Rev-erbα–FITC-DNA binding, fluorescence polarization, 90 min; activity, % at 10 µM; actives 0.79% (n = 370,000); AID 1259318;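 active means activity above about 14%, limit read from the data; passing the limit was not always enough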;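 further: 0% = DMSO wells with 35 nM protein and 100% = DMSO wells with 750 nM protein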
Target sequence (P20393 whole entry, looked up): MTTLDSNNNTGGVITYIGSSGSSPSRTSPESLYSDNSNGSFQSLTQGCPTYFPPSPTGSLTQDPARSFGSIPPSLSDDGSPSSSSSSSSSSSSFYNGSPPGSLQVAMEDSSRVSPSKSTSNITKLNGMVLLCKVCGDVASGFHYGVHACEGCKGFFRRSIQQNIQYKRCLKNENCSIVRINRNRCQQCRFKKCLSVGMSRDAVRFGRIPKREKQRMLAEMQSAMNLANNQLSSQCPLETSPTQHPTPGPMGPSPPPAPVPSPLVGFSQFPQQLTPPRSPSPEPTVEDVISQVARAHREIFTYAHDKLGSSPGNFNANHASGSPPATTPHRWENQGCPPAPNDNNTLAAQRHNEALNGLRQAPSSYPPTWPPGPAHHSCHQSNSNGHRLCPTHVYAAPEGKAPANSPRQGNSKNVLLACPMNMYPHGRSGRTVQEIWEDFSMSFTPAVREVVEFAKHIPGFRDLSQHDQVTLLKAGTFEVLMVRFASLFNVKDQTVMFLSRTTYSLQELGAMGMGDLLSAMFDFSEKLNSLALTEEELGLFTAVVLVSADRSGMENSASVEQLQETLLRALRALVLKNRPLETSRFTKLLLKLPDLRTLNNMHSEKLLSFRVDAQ
beta cell repl: induces beta-cell replication in MIN6 cells; actives 0.29% (n = 330,000); proliferation, % at 10 µM; MIN6 cells proliferation, ATPlite luminescence, 48 h; cells starved in 0.2% serum; 100% = growth in 10% serum;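 active means compounds whose signal lies at least 3.5 SD above the mean of all wells on their plate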;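 further: 0% = DMSO-treated cells in low-serum medium and 100% = 10% serum control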
T cruzi inh: blocks replication of Trypanosoma cruzi; T. cruzi beta-gal in NIH3T3, luminescence, 90 h; inhibition, % (concentration not given with the values); actives 1.4% (n = 300,000);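 active means mean inhibition across valid replicates above about 55%, limit read from the data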;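 further: signal also drops with host cell toxicity which is not excluded here; 0% = plate median of DMSO wells and 100% = zero luminescence signal; higher percent means less beta-gal luminescence so fewer parasites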
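Assay system: NIH/3T3 host cells with β-galactosidase reporter T. cruzi; input: 5,000 host fibroblasts per well; compound: single 50 nL compound addition per well in DMSO; timing: ≥90 h infection period, 3 h prior cell attachment; measured by: GalScreen β-gal luminescence, detergent lysis, 60 min; evaluation: percent inhibition of parasite-derived β-gal signal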
iPSC survival up: enhancers of human iPSC single-cell survival. AID 602274. hiPSC single-cell survival, ATPlite luminescence; 100% = ROCK inhibitor wells, 0% = DMSO. actives 0.044% (n = 360,000). survival enhancement, % at 20 µM; in the data active means survival enhancement above about 18%;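 further: cells exposed to compounds for 16 hours before the ATP read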
PG9 binder: PG9 antibody binding by small molecule; TR-FRET gp120-PG9 antibody binding; inhibition, % at 6.7 µM; AID 624416; actives 0.43% (n = 360,000); in the data active means inhibition above about 8.5%
H9c2 TAG inh: inhibitors of triacylglycerol accumulation; actives 0.66% (n = 230,000); inhibition, % at 12.5 µM; H9c2 cells, Nile Red lipid (TAG) fluorescence; cells loaded with 200 µM oleic acid;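 active means pattern-corrected inhibition of lipid staining of at least 50% with the nuclear-stain viability signal not falling by more than 50%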;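 further: 0% = DMSO wells and 100% = triacsin C control wells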
PG9 binder conf: confirmation of small molecules binding HIV-1 gp120 antibody PG9; TR-FRET PG9 antibody binding, biochemical; actives 90% (n = 1,500); shares compounds with PG9 binder; inhibition, % at 6.7 µM; AID 651571; in the data active means inhibition above about 9%
PGV04 Ab binding: binds control antibody PGV04 in PG9 binder counter-screen; shares compounds with PG9 binder; TR-FRET PGV04 antibody-gp120 binding, biochemical; inhibition, % at 6.7 µM; actives 95% (n = 1,500); in the data active means inhibition above about 9.5%
PG9 binder DR: small molecules binding HIV-1 gp120 antibody PG9; TR-FRET PG9 antibody-gp120 binding inhibition; IC50, µM; 95 tested, under 10 active; AID 651848; shares compounds with PG9 binder; in the data active means IC50 below about 10 µM
PGV04 binding DR: PGV04 binding, dose response counter-screen | shares compounds with PG9 binder | TR-FRET binding to control antibody PGV04 | IC50, µM | actives 20% (n = 95)
PG126 DR counter: counter-screen for PG9 binders: binding to control antibody PG126; shares compounds with PG9 binder; TR-FRET binding to antibody PG126, counterscreen; IC50, µM; actives 20% (n = 95)
* hit, by the source's call; i = inactive; x = not tested or not shown. A selection: hits, their analogues and other compounds. The true share with any hit is near 2.9%. Unless noted, no stated cut-off is given here; in the data, active means IC50 below about 9 µM; inactive means the rest.

SMILES	NR1D1 modulator	beta cell repl	T cruzi inh	iPSC survival up	PG9 binder	H9c2 TAG inh	PG9 binder conf	PGV04 Ab binding	others
Cc1cc(/C=N/NC(=O)C(O)(c2ccccc2)c2ccccc2)c(C)n1-c1cccc(C(=O)O)c1	-1.6	-0.6	-6.8	-0.5	-3.1	0.9	x	x
O=C(Nc1ccc(F)cc1)C1CCCN(S(=O)(=O)c2ccc3[nH]c(=O)ccc3c2)C1 (stereo unspecified)	-5.2	0.8	0.0	0.1	11.4*	-2.1	18.5*	28.8*
CC1CCN(CCCn2c(=S)[nH]c3c(sc4ccccc43)c2=O)CC1	-3.7	-1.8	16.6	0.7	15.2*	-2.4	9.7*	9.4*	PG9 binder DR=i;PGV04 binding DR=i;PG126 DR counter=i
CC(=O)Nc1ccc(NC(=O)C2CC(=O)N(Cc3ccccc3)C2)cc1 (stereo unspecified)	-5.8	-2.2	3.5	0.1	0.7	8.3	x	x
c1ccc(CNCCC(Cc2ccccc2)c2ccco2)cc1 (stereo unspecified)	-3.5	-2.2	2.4	-0.6	1.2	6.1	x	x
Cc1cc(N2C(=O)C(O)=C(C(=O)c3cc4ccccc4o3)C2c2ccc(Br)cc2)no1 (stereo unspecified)	-2.3	-0.7	-7.5	-0.4	11.8*	x	32.2*	45.4*
COc1cccc(C2/C(=C(\O)c3ccc4c(c3)OCCO4)C(=O)C(=O)N2CC2CCCO2)c1 (stereo unspecified)	0.6	-1.7	x	0.2	9.2*	-6.8	16.0*	20.1*
Cc1ccc(C(=O)C2=C(O)C(=O)N(c3ncccn3)C2c2ccc(Cl)cc2)o1 (stereo unspecified)	-5.9	-2.5	-11.9	-2.2	18.8*	x	30.7*	39.1*
CC(Oc1cc2oc(=O)cc(-c3ccccc3)c2cc1Cl)C(=O)NCC1CCC(C(=O)O)CC1 (stereo unspecified)	1.3	0.8	3.9	0.5	-2.2	x	x	x
O=C(c1ccccc1)C1N=NCC1c1ccc(Cl)cc1 (stereo unspecified)	3.3	x	x	-2.5	0.4	-1.1	x	x
O=C(Nc1ccccc1N1CCN(C(=O)c2ccccc2)CC1)c1ccccc1Cl	2.4	-3.3	3.5	-0.4	0.2	-3.9	x	x
CC[C@@H]1Cc2[nH][nH]c(=O)c2[C@@H](c2ccc(F)cc2)O1	0.3	x	x	-1.2	-0.4	x	x	x
O=C(CCCCCn1c(=S)[nH]c2cc3c(cc2c1=O)OCO3)NCCc1ccccc1	18.1	-1.2	3.9	1.9	19.9*	x	17.5*	24.0*
Cc1ccc(C2/C(=C(\O)c3ccc4c(c3)OCCO4)C(=O)C(=O)N2Cc2cccnc2)cc1 (stereo unspecified)	9.7	5.1	-4.9	0.2	27.4*	x	38.4*	46.6*
COC(=O)c1cc(-c2ccc(Br)cc2)c2c(=O)[nH]c(=O)n(C)c2n1	8.6	-2.6	5.1	0.2	20.0*	x	29.3*	16.4*	PG9 binder DR=>67;PGV04 binding DR=i;PG126 DR counter=i
COC(=O)c1ccccc1NC(=O)COc1ccc2c(c1)OCO2	10.5	2.0	15.9	0.3	9.2*	-5.5	5.9	7.3
O=C1NC(=Nc2ccc(O)cc2)S/C1=C\C=C\c1ccco1	-16.5	-4.4	6.4	-0.7	-1.5	45.3	x	x
Cn1c(=O)[nH]c(=O)c2c1nc(N1CCCCCC1)n2CCN1CCCCCC1	0.7	-0.5	1.1	0.0	1.2	3.9	x	x
Fc1ccc(-c2cc(-c3nnc4sc(-c5ccco5)nn34)[nH]n2)cc1	8.0	x	x	x	x	x	x	x
O=C(O)CSc1nc2c(cnn2-c2ccccc2)c(=O)n1-c1ccc(Br)cc1	-1.0	-0.8	-5.8	-2.7	-1.8	x	x	x
COc1ccccc1NC(C)=O	-3.2	-1.9	11.8	0.2	11.7*	13.3	6.5	8.0
O=C(Nc1cccc(-c2csc(Nc3ccccc3)n2)c1)c1ccccc1	-3.9	-8.6	22.3	-2.4	-1.2	21.8	x	x

Assay outcomes as filed in PubChem BioAssay.
